Source: ChEMBL document CHEMBL4196194, “De Novo Design of α-Helical Lipopeptides Targeting Viral Fusion Proteins: A Promising Strategy for Relatively Broad-Spectrum Antiviral Drug Discovery” (J Med Chem, 2018)
The source made the active and inactive calls. The calls are words filed in the database; no cut-off is given here.

Assays:
Influenza A virus [1] = settings: A/Puerto Rico/8/1934(H1N1), 0.1 to 1000 uM
Influenza A virus [2] = experiment: Inhibition of influenza A virus infected in MDCK cells assessed as inhibition of viral load treated with compound at 5 to 8 hrs post-infection by RT-qPCR method based time of addition assay; assay type: functional, organism-based
In short: (§1)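 MDCK cells (2.0 × 10^5/well) washed with PBS, virus adsorbed (MOI 0.05) 60 min at 4 °C, washed, then compound present only during 0–10, 0–2, 2–5, 5–8 or 8–10 h postinfection; cultured in fresh medium to 10 h, total RNA extracted, viral load by absolute one-step RT-qPCR; triplicate, versus PBS control.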

Influenza A virus [3] = settings: Hong Kong/8/1968(H3N2), 0.1 to 1000 uM
Influenza A virus [4] = experiment: Inhibition of influenza A virus infected in MDCK cells assessed as inhibition of viral load treated with compound at 2 to 5 hrs post-infection by RT-qPCR method based time of addition assay; assay type: functional, organism-based
In short: as §1

Influenza A virus [5] = experiment: Inhibition of influenza A virus infected in MDCK cells assessed as inhibition of viral load treated with compound at 0 to 10 hrs post-infection by RT-qPCR method based time of addition assay; assay type: functional
In short: as §1

Influenza A virus [6] = experiment: Inhibition of influenza A virus infected in MDCK cells assessed as inhibition of viral load treated with compound at 0 to 2 hrs post-infection by RT-qPCR method based time of addition assay; assay type: functional
In short: as §1

Influenza A virus [7] = experiment: Antiviral activity against influenza A virus assessed as inhibition of viral replicon activity incubated for 30 hrs by firefly luciferase reporter gene assay; assay type: functional, organism-based
In short: (§2)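 HEK293T cells (2.5 × 10^4/well) transfected with plasmids for NP, PB1, PB2, PA plus p0LN-S-Luc firefly and pRL-SV40 Renilla reporters; serially diluted compound added 6 h post-transfection, luciferase read after 30 h by Dual-Glo. Activity = firefly/Renilla ratio; % inhibition normalized to positive and negative controls, curve-fitted; three independent measurements.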

[8] = Cytotoxicity in MDCK cells assessed as reduction in cell viability incubated for 72 hrs by cell-titer-Glo cell viability assay; assay type: cell-based, Canis lupus familiaris; settings: dog
Influenza A virus [9] = experiment: Antiviral activity against influenza A virus Hong Kong/8/1968(H3N2) infected in HEK293T cells assessed as inhibition of viral replicon activity incubated for 30 hrs by dual-Glo luciferase assay; assay type: functional, organism-based; settings: HEK-293T
In short: as §2

Influenza A virus [10] = experiment: Antiviral activity against influenza A virus assessed as inhibition of viral replicon activity up to 100 uM incubated for 30 hrs by firefly luciferase reporter gene assay; assay type: functional, organism-based
In short: as §2

Influenza A virus [11] = experiment: Antiviral activity against Influenza A virus (A/Puerto Rico/8/1934(H1N1)) infected in HEK293T cells assessed as inhibition of viral replicon activity incubated for 30 hrs by dual-Glo luciferase assay; assay type: functional, organism-based; settings: HEK-293T
In short: as §2

Influenza A virus [12] = experiment: Antiviral activity against influenza A virus Hong Kong/8/1968(H3N2) infected in HEK293T cells assessed as inhibition of viral replicon activity up to 20 uM incubated for 30 hrs by dual-Glo luciferase assay; assay type: functional, organism-based
In short: as §2

Influenza A virus [13] = experiment: Antiviral activity against Influenza A virus (A/Puerto Rico/8/1934(H1N1)) infected in HEK293T cells assessed as inhibition of viral replicon activity up to 20 uM incubated for 30 hrs by dual-Glo luciferase assay; assay type: functional, organism-based
In short: as §2

[14] = Inhibition of MERS-CoV spike protein-mediated cell-cell fusion in 293T/MERS/EGPF cells assessed as reduction in cell fusion incubated for 4 hrs by inverted fluorescence microscopy; assay type: cell-based, Middle East respiratory syndrome-related coronavirus
In short: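 Huh-7 cells expressing DPP4 plated 5 × 10^4/well, 5 h at 37 °C; serially diluted peptide added, then 293T cells carrying MERS-CoV S and EGFP (or EGFP-only control cells), 1 × 10^4/well. After 4 h coculture at 37 °C, fused and unfused effector cells counted by fluorescence microscopy.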

[15] = Cytotoxicity in human HuH7 cells assessed as reduction in cell viability incubated for 48 hrs by CCK8 assay; assay type: cell-based, Huh-7
In short: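 Huh-7 cells (1 × 10^5 cells/mL suspension seeded) grown 12 h at 37 °C, 5% CO2, then serially diluted peptide added for 48 h; untreated blank and Triton X-100 controls. CCK-8 added for 2 h, absorbance at 450 nm.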

NC(=O)c1nc(F)cnc1O
inhibition (Influenza A virus [1]): inactive | inhibition (Influenza A virus [2]): Active | inhibition (Influenza A virus [3]): inactive | inhibition (Influenza A virus [4]): Active | inhibition (Influenza A virus [5]): Active | inhibition (Influenza A virus [6]): Active | IC50 (Influenza A virus [7]): 26200 nM | inhibition (Influenza A virus [7]): Dose-dependent effect

CCOC(=O)C1=C[C@@H](OC(CC)CC)[C@H](NC(C)=O)[C@@H](N)C1 [OSELTAMIVIR]
CC50 at 72 h [8]: > 100000 nM | EC50 (Influenza A virus [9]): 10 nM | inhibition (Influenza A virus [10]): inactive | EC50 (Influenza A virus [11]): 1480 nM

CC[C@H](C)[C@H](NC(=O)[C@H](Cc1ccc(O)cc1)NC(=O)[C@H](CO)NC(=O)[C@H](CCC(=O)O)NC(=O)[C@H](CCC(=O)O)NC(=O)[C@H](CC(C)C)NC(=O)[C@H](CCCCN)NC(=O)[C@H](CCCCN)NC(=O)[C@@H](NC(=O)[C@@H](NC(=O)[C@H](CCC(=O)O)NC(=O)[C@H](CCC(=O)O)NC(=O)[C@H](CC(C)C)NC(=O)[C@H](CCCCN)NC(=O)[C@H](CCCCN)NC(=O)[C@H](CCSC)NC(=O)[C@H](CCC(=O)O)NC(=O)[C@H](Cc1ccc(O)cc1)NC(=O)[C@H](CCC(=O)O)NC(=O)[C@H](CC(C)C)NC(=O)[C@H](CC(=O)O)NC(=O)[C@H](CC(C)C)NC(=O)[C@H](CC(C)C)NC(=O)[C@@H](NC(=O)[C@@H](NC(=O)[C@H](CC(N)=O)NC(=O)[C@@H](NC(=O)[C@H](CCC(N)=O)NC(=O)[C@@H](NC(=O)[C@H](CC(C)C)NC(=O)[C@H](CO)NC(C)=O)[C@@H](C)O)[C@@H](C)CC)[C@@H](C)O)[C@@H](C)O)C(C)C)C(C)C)C(=O)N[C@@H](CC(=O)O)C(=O)N[C@@H](CC(C)C)C(=O)N[C@@H](CCCCN)C(=O)N[C@@H](CCC(=O)O)C(=O)N[C@@H](CC(C)C)C(N)=O
Activity (Influenza A virus [12]): inactive | Activity (Influenza A virus [13]): inactive | EC50 [14]: 150 nM | CC50 at 48 h [15]: > 100000 nM
